Screening results: PubChem BioAssay, Johns Hopkins Ion Channel Center
MrgX1 ag: human MrgX1 receptor agonism, primary screen | B-score at 10 µM | Q96LB2 | hit rate 0.44% among 310,000 | MrgX1-HEK293 cells, Fluo-4 calcium fluorescence, agonist mode; hits give high values;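 active = calcium response B-score plate-corrected fluorescence ratio at least 3 library SD, with starting fluorescence B-score inside 5 SD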
Target sequence (Q96LB2 whole entry, looked up): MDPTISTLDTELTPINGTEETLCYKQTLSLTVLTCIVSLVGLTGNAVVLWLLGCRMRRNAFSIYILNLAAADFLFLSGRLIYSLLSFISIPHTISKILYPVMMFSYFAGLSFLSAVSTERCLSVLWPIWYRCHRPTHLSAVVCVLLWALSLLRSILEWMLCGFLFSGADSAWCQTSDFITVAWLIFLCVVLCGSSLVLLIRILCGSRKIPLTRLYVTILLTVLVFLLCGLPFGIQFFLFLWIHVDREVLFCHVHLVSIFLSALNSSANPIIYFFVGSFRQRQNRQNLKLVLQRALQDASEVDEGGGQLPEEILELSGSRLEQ
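Test system: HEK293 cells stably expressing human MrgX1 receptor; Input: fifteen thousand cells per well; Dosing: compound delivered in addition one of three; Schedule: overnight seeding, then 1 h dark dye loading; Technique: Fluo-4 NW calcium fluorescence; Measure: B-scored fluorescence response ratio; Controls: positive and negative controls per plate.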
RGS4 block: inhibitors of human RGS4 | P49798 | HEK293 M3R/RGS4 inducible, Fluo-4 calcium flux; hits give high values; triggered by carbachol at its EC20 | B-score at 10 µM | hit rate 0.45% among 310,000 | AID 463165;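 active = B-score, a plate-corrected calcium signal, over three deviations above library mean, with baseline fluorescence within five deviations of library mean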;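 also: RGS4 expression induced by doxycycline in cells with stable M3 receptor; B-score is computed from the integrated fluorescence ratio over baseline after carbachol; higher B-score means a larger calcium signal and so more RGS4 inhibition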
Target sequence (P49798 whole entry, looked up): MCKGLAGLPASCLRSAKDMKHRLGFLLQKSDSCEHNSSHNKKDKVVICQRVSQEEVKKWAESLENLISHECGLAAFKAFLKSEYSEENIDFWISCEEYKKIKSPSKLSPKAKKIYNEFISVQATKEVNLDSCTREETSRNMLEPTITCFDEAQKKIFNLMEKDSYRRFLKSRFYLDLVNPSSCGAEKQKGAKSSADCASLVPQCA
RGS4 pot: potentiators or activators of RGS4; HEK293 M3R/inducible RGS4, carbachol calcium flux Fluo4; hits give low values; B-score at 10 µM; hit rate 0.92% among 310,000; AID 463111;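 active = B-score of the integrated calcium signal more than 4 SD below the library mean, with starting fluorescence not abnormally high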;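 also: negative B-score means reduced calcium response which marks RGS4 activation or potentiation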
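Assay system: Inducible-RGS4 HEK293 cells carrying M3 receptor | Schedule: Compound preincubation 20 min at room temperature before agonist | Signal: Kinetic calcium fluorescence imaging with Fluo4-AM dye, 2 µM | Read-out basis: B score from integrated fluorescence ratio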
MrgX1 antagonist: antagonists of human MrgX1 receptor. Q96LB2. AID 588676. B-score at 10 µM. MRGX1-HEK293 calcium flux, Fluo-4, BAM8-22 antagonism; hits give low values. hit rate 1.3% among 310,000;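 active = calcium-response B-score plate-corrected more than 3 library SD below zero, starting fluorescence within 5 deviations, no agonist response on first addition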;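 also: peak minus trough fluorescence over baseline after final BAM8-22 challenge near maximal dose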
MrgX1 allo act: human MrgX1 positive allosteric modulation, primary screen; Q96LB2; MrgX1-HEK293, Fluo-4 calcium flux, FDSS; hits give high values; B-score at 10 µM; hit rate 0.63% among 310,000; AID 588675;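 active = plate-corrected calcium response at least 3 library SD above typical, normal starting fluorescence, not activating the receptor alone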;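 also: compound read alongside a low EC10 to EC30 dose of BAM8-22 agonist; peak minus trough fluorescence over baseline measured at the second addition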
MrgX1 PAM conf: reconfirmed allosteric activator of human MrgX1 receptor | shares compounds with MrgX1 allo act | MrgX1-HEK293, Fluo-4 calcium fluorescence, FDSS | activation (ratio percentage), % at 10 µM | hit rate 13% among 1,200 | AID 602413;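 active = ratio at least 3 SD above the weak peptide control, stable starting fluorescence, no direct agonism earlier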;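 also: compound followed by low BAM8-22 agonist challenge near EC20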
MrgX1 antag conf: confirmation of human MrgX1 receptor antagonists; shares compounds with MrgX1 antagonist; MrgX1-HEK293, BAM8-22 calcium flux, Fluo-4; hits give low values; remaining BAM8-22 calcium response % of control (hits give low values), % at 10 µM; hit rate 19% among 2,300; AID 602420;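 active = remaining agonist calcium response no higher than 100% minus 3 SD of agonist-only control wells, with starting fluorescence near control levels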;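 also: agonist BAM8-22 given at a near maximal EC90 to ECmax level; peak minus minimum fluorescence divided by baseline after agonist addition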
HEK293 Ca flux: MrgX1 antagonist counter-screen hit in parental HEK293 cells. shares compounds with MrgX1 antagonist. Fluo-4 calcium fluorescence, FDSS. fluorescence ratio F(max-min)/F0 at 10 µM. hit rate 2% among 4,000. AID 624111;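 active = duplicate-averaged calcium fluorescence ratio at least three times the standard deviation of buffer wells, a nonspecific response in parental cells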
HEK293 Ca counter: MrgX1 allosteric activator counter-screen hit in parental HEK293 cells; shares compounds with MrgX1 antagonist; parental HEK293 calcium flux, Fluo-4 fluorescence ratio; hits give high values; fluorescence ratio F(max-min)/F0 at 10 µM; hit rate 0.4% among 4,000;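 active = calcium fluorescence ratio, averaged over duplicates, at least 3 SD of the buffer-well ratio, meaning a nonspecific response in receptor-free cells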;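 also: untransfected parental HEK293 lacking MrgX1 used as counterscreen for MrgX1 allosteric activators; fluorescence change taken during the second addition on a kinetic imager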
HEK293 Ca cntr2: activity in parental HEK293 cells lacking MrgX1 receptor; shares compounds with MrgX1 antagonist; Fluo-4 calcium fluorescence (FDSS); hits give high values; fluorescence ratio F(max-min)/F0 at 10 µM; hit rate 8.7% among 4,000; AID 624115;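 active = calcium fluorescence ratio at least three times the spread of buffer wells, meaning a non-specific response in parental cells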
Active calls of the source: *; i = inactive; . = not tested or not shown. Only some compounds are listed: those with a hit (about 3.5% of all), similar ones and a draw of the others.

SMILES | MrgX1 ag | RGS4 block | RGS4 pot | MrgX1 antagonist | MrgX1 allo act | MrgX1 PAM conf | HEK293 Ca flux | HEK293 Ca counter | HEK293 Ca cntr2 | others
CN(C)c1cccc(C(=O)NNC(=O)NC2CCCCC2)c1 | i | i | i | i | i | . | . | . | .
O=c1[nH]c2ccc(S(=O)(=O)Nc3ccc(Br)cc3)cc2[nH]1 | i | i | i | i | i | . | . | . | .
CCCCN1CC[C@H]2C=CC[C@@H](C(=O)Nc3ccc(Cl)cc3Cl)[C@H]2C1=O | i | i | i | i | 6.9* | i | i | i | i
Cc1cccc(N2CCN(S(=O)(=O)c3ccc(-c4ccc(=O)[nH]n4)o3)CC2)c1C | i | i | i | i | i | . | . | . | .
OC[C@H]1O[C@@H](n2cnc3c(NC4CCCC4)ncnc32)[C@H](O)[C@@H]1O | i | i | i | i | i | . | . | . | .
O=C1CC(Sc2ccc(Cl)cc2)C(=O)N1c1ccc2c(c1)OCCO2 (stereo unspecified) | i | i | i | i | i | . | . | . | .
CCOC(=O)Cc1csc(NC(=O)c2ccc(Br)o2)n1 | i | i | i | i | 16* | i | i | i | i
COc1ccc(Br)c(C(=O)Nc2ccc(F)cc2)c1 | i | i | i | i | 6.9* | i | i | i | i
Cc1cc(C)n2c(SCC(=O)Nc3ccc(F)cc3)nnc2n1 | i | i | i | i | 14* | i | i | i | i
COc1ccc(NC(=O)C(C)N2CCN(C)CC2)cc1 (stereo unspecified) | i | i | i | i | i | . | . | . | .
O=C(CC1Sc2ccccc2NC1=O)OC(C(=O)NCCc1ccccc1)c1cccnc1 (stereo unspecified) | i | i | i | i | 8.5* | i | i | i | i
O=C(Nc1ccc(Cl)cn1)c1ccc([N+](=O)[O-])o1 | . | i | i | . | . | . | . | . | .
CCC(=O)Nc1ccc(S(=O)(=O)N2CCOCC2)cc1 | i | i | i | i | i | . | . | . | .
COc1ccc(S(=O)(=O)N2CCOCC2)cc1NC(=O)CCc1nc2ccccc2c(=O)[nH]1 | i | i | i | i | i | . | . | . | .
Cn1c(=O)c2c(nc(N3CCCCCC3)n2Cc2cccc3ccccc23)n(C)c1=O | i | i | i | i | 7.5* | i | i | 51* | i
COc1ccc(/C(N)=N/OC(=O)c2cccs2)cc1 | i | i | i | i | i | . | . | . | .
Cc1ccccc1Nc1nc(N)nc(CSc2nc3ccccc3s2)n1 | i | i | i | i | 8.8* | i | i | i | i
Cc1ccccc1-n1ncc2c1CC(C)(C)CC2NC(=O)CCC(F)(F)F (stereo unspecified) | i | i | i | i | 9.8* | i | i | i | i
C=CCN=c1scc(-c2ccc(F)cc2)n1/N=C/c1ccccn1 | i | i | i | i | i | . | . | . | .
COc1cc(/C=C2/C(=N)N3C(=NC2=O)SN=C3S(=O)(=O)C(C)C)ccc1OC(=O)c1ccco1 | i | i | i | i | 38* | 37%* | i | i | i
Cc1noc(C)c1C(=O)OCC(=O)Nc1c(F)cccc1F | i | i | i | i | i | . | . | . | .
O=C(Nc1cccc(Cl)c1)c1cc(-c2ccco2)on1 | i | i | i | i | 8* | i | i | i | i
Cc1c(Cl)cccc1NC(=O)CC1NCCNC1=O (stereo unspecified) | i | i | i | i | 13* | i | i | i | i
O/C=c1\ccc2cccc3nc(C(F)(F)F)nc1c23 | i | i | i | i | i | . | . | . | .
C/C(=N\NC(=O)c1ccc(Cl)c(S(=O)(=O)Nc2ccccc2Cl)c1)c1ccncc1 | i | i | i | i | 21* | i | i | i | i
SMILES | MrgX1 ag | RGS4 block | RGS4 pot | MrgX1 antagonist | MrgX1 allo act | MrgX1 PAM conf | HEK293 Ca flux | HEK293 Ca counter | HEK293 Ca cntr2 | others
CC1(C)Cc2ccccc2-c2nnc(SCC(=O)N3CCN(c4ccccc4)CC3)n21 | i | i | i | i | 10* | 9.3%* | i | i | i
COc1cc(NC(=S)N2CCCCC2C)c(OC)cc1Cl (stereo unspecified) | i | i | i | -6.5* | i | . | i | i | i | MrgX1 antag conf=i
O=C(N/N=C/C1=C(N2CCOCC2)C(=C\c2ccccc2)/CC1)Nc1ccccc1 | i | i | i | i | i | . | . | . | .
O=C(Nc1ccc(Br)cc1)C1CC(O)CN1C(=O)Oc1ccccc1 (stereo unspecified) | i | i | i | i | i | . | . | . | .
Nc1ncnc2nc(N3CCN(C(=O)c4ccccc4)CC3)[nH]c12 | i | i | i | i | 17* | i | i | i | i
Clc1cccc(CSc2ncn(-c3ccccc3)n2)c1 | i | i | i | i | i | . | . | . | .
Cn1c2c(c(=O)n3ncnc13)CCCC2 | i | i | i | i | i | . | . | . | .
c1ccc(Nc2nc(-c3ccccn3)cs2)cc1 | i | i | i | i | i | . | . | . | .
Cc1ccc(-c2csc(NC(=O)C3CC=CCC3C(=O)O)c2C(=O)OC(C)C)cc1 (stereo unspecified) | i | i | i | i | 7.3* | i | i | i | i
Cc1nc(CNS(=O)(=O)c2cccs2)cs1 | i | i | i | i | i | . | . | . | .
CC(NC(=O)Nc1ccc(Br)cc1)C(C)(C)C (stereo unspecified) | i | i | i | i | 7.8* | i | i | i | i
COc1ccccc1NC(=S)NCc1ccc2c(c1)cc(C)n2C | i | i | i | i | i | . | . | . | .
Cc1c(/C=N/NC(=O)c2ccc(O)cc2)c2ccccn2c1C(=O)c1ccc(F)cc1 | i | i | i | i | i | . | . | . | .
COc1ccc(/C=N\NC(=O)c2ccccc2)cc1COc1ccccc1 | i | i | i | i | i | . | . | . | .
